# Experimental data from ChEMBL document CHEMBL1126763, “Nonpeptide angiotensin II receptor antagonists. Synthesis and biological activity of potential prodrugs of benzimidazole-7-carboxylic acids” (J Med Chem, 1993).
# What was measured:
# [1] = biological target: T1, Angiotensin II receptor (Rattus norvegicus) (UniProt P29089+P25095+P35351); assay: Inhibitory effect on AII (100 ng/kg iv)-induced pressor response after administration at 0.1 mg/kg po in conscious male Sprague-Dawley rats at 0.5 h.; assay type: functional, organism-based; parameters: dose 0.1 mg/kg
# Procedure, shortened: (§1)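 Conscious male Sprague-Dawley rats received test compounds orally at 0.1 mg/kg. AII (100 ng/kg iv) was given as a pressor challenge at each time point after dosing, and percent inhibition of the pressor response was recorded. Experiments were run in duplicate (n = 2); parent drug and one ester used n = 3. Inhibition may vary by less than 30%.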
# [2] = Tested for half- life in rat small intestine homogenate (1%); assay type: ADME
# Procedure, shortened: (§2)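 Prodrugs (final 10 μg/mL) were incubated at 37 °C in rat 1% small intestine homogenate, 2% liver homogenate or 10% plasma. Aliquots taken from 10 s to 30 min were deproteinized with methanol, and the residue was redissolved in 1/15 M phosphate buffer. Released parent acid was measured by HPLC (ODS column, UV 258 nm, 0.01 M KH2PO4/MeCN 55/45). t1/2 was taken from the concentration change; mean ± SD, n = 3.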
# [3] = Tested for Half- life in rat liver homogenate (2%); assay type: ADME; procedure, shortened: as §2
# [4] = Tested for Half- life in rat plasma homogenate (10%) at 37 degree Centigrade; assay type: ADME; procedure, shortened: as §2
# [5] = biological target: T1, Angiotensin II receptor (Rattus norvegicus); assay: Inhibitory activity on AII (100 ng/kg iv)-induced pressor response after administration at 0.1 mg/kg po in conscious male Sprague-Dawley rats at 7 h.; assay type: functional, organism-based; parameters: dose 0.1 mg/kg; procedure, shortened: as §1
# [6] = biological target: T1, Angiotensin II receptor (Rattus norvegicus); assay: Inhibitory activity on AII (100 ng/kg iv)-induced pressor response after administration at 0.1 mg/kg po in conscious male Sprague-Dawley rats at 5 h.; assay type: functional, organism-based; parameters: dose 0.1 mg/kg; procedure, shortened: as §1
# [7] = biological target: T1, Angiotensin II receptor (Rattus norvegicus); assay: Inhibitory activity on AII (100 ng/kg iv)-induced pressor response after administration at 0.1 mg/kg po in conscious male Sprague-Dawley rats at 24 h.; assay type: functional, organism-based; parameters: dose 0.1 mg/kg; procedure, shortened: as §1
# [8] = biological target: T1, Angiotensin II receptor (Rattus norvegicus); assay: Inhibitory activity on AII (100 ng/kg iv)-induced pressor response at 0.1 mg/kg po in conscious male Sprague-Dawley rats at 1 h.; assay type: functional, organism-based; parameters: dose 0.1 mg/kg; procedure, shortened: as §1
# [9] = biological target: T1, Angiotensin II receptor (Rattus norvegicus); assay: Inhibitory activity on AII (100 ng/kg iv)-induced pressor response after administration at 0.1 mg/kg po in conscious male Sprague-Dawley rats at 2 h.; assay type: functional, organism-based; parameters: dose 0.1 mg/kg; procedure, shortened: as §1
# [10] = biological target: T1, Angiotensin II receptor (Rattus norvegicus); assay: Inhibitory activity on AII (100 ng/kg iv)-induced pressor response after administration at 0.1 mg/kg po in conscious male Sprague-Dawley rats at 3 h.; assay type: functional, organism-based; parameters: dose 0.1 mg/kg; procedure, shortened: as §1
# [11] = Tested against A II at (100 ng/kg iv) in Dawley rats (n=2). 24 h; assay type: functional; procedure, shortened: as §1
# Rattus norvegicus [12] = assay: Inhibitory activity on AII (100 ng/kg iv) -induced pressor response after administration at 0.1 mg/kg po in Dawley rats at 0.5 h; assay type: functional; procedure, shortened: as §1
# Rattus norvegicus [13] = assay: Inhibitory activity on AII (100 ng/kg iv) -induced pressor response after administration at 0.1 mg/kg po in Dawley rats at 1 h; assay type: functional; procedure, shortened: as §1
SMILES,inhibition [1] [%],half-life [2] [min],half-life [3] [min],half-life [4] [min],inhibition [5] [%],inhibition [6] [%],inhibition [7] [%],inhibition [8] [%],inhibition [9] [%],inhibition [10] [%],Inhibition [11] [%],inhibition in vivo at 0.1 mg/kg (Rattus norvegicus [12]) [%],inhibition in vivo at 0.1 mg/kg (Rattus norvegicus [13]) [%]
CCCCc1nc2cccc(C(=O)O)c2n1Cc1ccc(-c2ccccc2-c2nnn(COC(=O)C(C)(C)C)n2)cc1.CCCCc1nc2cccc(C(=O)O)c2n1Cc1ccc(-c2ccccc2-c2nnnn2COC(=O)C(C)(C)C)cc1,7,22.7,9.8,3.94,69,67,32,4,33,63,–,–,–
CCCCc1nc2cccc(C(=O)OCOC(=O)C(C)(C)C)c2n1Cc1ccc(-c2ccccc2-c2nn[nH]n2)cc1,58,1.08,3.61,0.69,86,92,50,90,96,95,–,–,–
CCOc1nc2cccc(C(=O)OCOC(=O)C(C)(C)C)c2n1Cc1ccc(-c2ccccc2-c2nn[nH]n2)cc1,42,0.3,0.48,0.15,86,87,43,77,88,86,–,–,–
CCOc1nc2cccc(C(=O)OC(C)OC(=O)OC3CCCCC3)c2n1Cc1ccc(-c2ccccc2-c2nnn[nH]2)cc1 (stereo not drawn) [CANDESARTAN CILEXETIL],–,4.92,2.29,2.73,–,–,–,–,–,–,–,–,–
CCCCc1nc2cccc(C(=O)OCc3oc(=O)oc3C)c2n1Cc1ccc(-c2ccccc2-c2nnn(Cc3oc(=O)oc3C)n2)cc1.CCCCc1nc2cccc(C(=O)OCc3oc(=O)oc3C)c2n1Cc1ccc(-c2ccccc2-c2nnnn2Cc2oc(=O)oc2C)cc1,7,–,–,–,46,59,–,9,33,60,17,–,–
CCCCc1nc2cccc(C(=O)OCCN3CCOCC3)c2n1Cc1ccc(-c2ccccc2-c2nn[nH]n2)cc1,–,–,–,–,96,96,66,–,96,96,–,67,94

# More lines, main results first:
inhibition [1] [%],half-life [2] [min],half-life [3] [min],half-life [4] [min],inhibition [5] [%],inhibition [6] [%],inhibition [7] [%],inhibition [8] [%],inhibition [9] [%],inhibition [10] [%],SMILES,Inhibition [11] [%],inhibition in vivo at 0.1 mg/kg (Rattus norvegicus [12]) [%],inhibition in vivo at 0.1 mg/kg (Rattus norvegicus [13]) [%]
–,–,–,–,27,38,11,–,50,47,CCCCc1nc2cccc(C(=O)OC)c2n1Cc1ccc(-c2ccccc2-c2nn[nH]n2)cc1,–,11,52
–,–,–,–,90,88,76,–,80,78,CCCCOC(=O)c1cccc2nc(CCCC)n(Cc3ccc(-c4ccccc4-c4nn[nH]n4)cc3)c12,–,16,40
–,–,–,–,49,62,28,–,46,69,CCCCc1nc2cccc(C(=O)OCCN3CCCCC3)c2n1Cc1ccc(-c2ccccc2-c2nn[nH]n2)cc1,–,20,47
